CYP2C9 inh – blocks human cytochrome P450 2C9. CYP2C9 Supersomes, luciferin-H conversion, luminescence. P11712. 20% of 96,000 active. inhibition, % at 5 µM;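 active = blocking of liver enzyme CYP2C9 beyond about 50% at 5 µM, limit read from the data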
Target sequence (P11712 whole entry, looked up): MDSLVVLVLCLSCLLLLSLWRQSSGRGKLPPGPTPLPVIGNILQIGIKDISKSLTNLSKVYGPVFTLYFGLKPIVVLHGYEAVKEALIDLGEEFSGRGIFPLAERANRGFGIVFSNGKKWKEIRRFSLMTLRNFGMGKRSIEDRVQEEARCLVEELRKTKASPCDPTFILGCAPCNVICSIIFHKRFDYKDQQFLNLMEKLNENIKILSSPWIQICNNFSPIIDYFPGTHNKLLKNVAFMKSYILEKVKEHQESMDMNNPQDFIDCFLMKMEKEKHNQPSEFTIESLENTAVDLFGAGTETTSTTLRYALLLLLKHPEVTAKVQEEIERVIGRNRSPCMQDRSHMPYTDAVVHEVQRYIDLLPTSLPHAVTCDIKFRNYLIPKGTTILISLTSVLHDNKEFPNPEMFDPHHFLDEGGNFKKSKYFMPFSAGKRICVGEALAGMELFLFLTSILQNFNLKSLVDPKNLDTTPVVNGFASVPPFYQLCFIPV
CYP2C19 act – cytochrome P450 2C19 (human) activation; recombinant CYP2C19, luciferin-H EGE luminescence; hits give high values; 0 = fully inhibited enzyme, 1 = untreated enzyme; activation factor at 5 µM; 96,000 tested, under 10 active; AID 1025;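 active = activation factor of at least 2 at 5 µM in the primary screen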;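 note: 0 = wells with 2.5 mM tranylcypromine and 1 = vehicle-only wells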
CYP2C19 inhib – inhibitors of human CYP2C19 | 21% of 96,000 active | P33261 | inhibition, % at 5 µM | AID 778 | CYP2C19 Supersomes, luciferin-H EGE luminescence, 30 min;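 active = CYP2C19 inhibition above a set limit at 5 µM in the primary screen, cut at about 50% in these data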;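 note: plate controls were negative control wells for no effect and 2.5 mM tranylcypromine positive control for full effect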
CYP2C9 activ – increases human cytochrome P450 2C9 activity; 1.4% of 96,000 active; recombinant CYP2C9, luciferin-H conversion, luminescence; hits give high values; factor 1 = untreated enzyme, 0 = blocked; activation factor at 5 µM; AID 1024;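 active = activation factor of 2 or more for CYP2C9 at a 5 µM dose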;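 note: 0 = sulfaphenazole-blocked wells and 1 = vehicle-only wells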
Cav32 inh – inhibitors of human Cav3.2 T-type calcium channel. 4% of 100,000 active. B-score at 10 µM. Cav3.2-expressing cells, Fluo-4 calcium fluorescence FDSS; hits give low values. O95180;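 active = single-dose well whose peak fluorescence ratio is a statistical outlier from its plate by either plate-standardised score or position-corrected B-score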
Rev-RRE block – HIV Rev-RRE protein-RNA interaction inhibition; P05866; Rev peptide-RRE RNA binding, FRET; inhibition, % at 8 µM; 0.79% of 97,000 active;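 active = inhibition above the screen-wide mean plus 3 SD, cut at about 35% in these data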;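 note: 0% = median DMSO wells and 100% = median Neomycin B control wells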
Target sequence (P05866 whole entry, looked up): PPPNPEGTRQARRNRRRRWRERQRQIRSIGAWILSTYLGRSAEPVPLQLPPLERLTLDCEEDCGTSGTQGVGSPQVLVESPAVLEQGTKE
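Test system: Cy5-tagged RRE RNA duplex with fluorescein-tagged Rev peptide | Read-out: % inhibition of FRET ratio versus controls | Probe or stimulus: Labelled Rev peptide | Incubation: 5 min RNA-compound premix plus 15 min binding step, 25 °C | Technique: FRET fluorescence readout | Benchmarks: DMSO low control, neomycin B high control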
* = called active by the depositor; x = no result given. Compounds with a hit are over-represented: about 27% of the library has one in this group of screens.

SMILES	CYP2C9 inh	CYP2C19 act	CYP2C19 inhib	CYP2C9 activ	Cav32 inh	Rev-RRE block
CCOc1cc(C=O)ccc1OCCCN1C(=O)NC(C)(C)C1=O	31	0.3	68*	0.7	0.82	3
COc1ccc(C2=NOC(C(=O)Nc3cccnc3)C2)cc1 (configuration not stated)	16	0.8	18	0.8	1	5
N#Cc1c(NC(=O)CSc2ncccn2)oc(-c2ccccc2)c1-c1ccccc1	x	x	x	x	x	6
Cc1ccc(NCC(=O)c2ccccc2)cc1Cl	-4	0.7	34	1	0.25	3
CCCNC(=O)NC1C(NC(=O)NCCC)N(C)C(=O)N1C (configuration not stated)	1	0.9	9	1	-0.84	8
O=C(O)/C=C\C(=O)Nc1ccccc1C(=O)NCc1ccccc1	x	x	x	x	0.42	2
COCCCNC(=O)C(C#N)c1nc2ccccc2nc1N1CCN(Cc2ccccc2)CC1 (configuration not stated)	93*	0.1	92*	0.1	-9*	x
CCCCN(C)S(=O)(=O)c1cc(Br)cc2c1N(C(=O)C1CC1)CC2	18	0.1	86*	0.8	-1.9	x
S=C(Nc1ccccc1)Nc1ccc(OCc2ccc(Cl)cc2Cl)cc1	1	0.5	49	1	0.23	3
CCSc1nnc(NC(=O)c2cc(C)on2)s1	58*	1	1	0.4	0.35	4
CC(C)C(c1nnnn1C1CCCCC1)N1CCCc2ccccc21 (configuration not stated)	x	x	x	x	0.0017	14
Oc1ccccc1/C=N/Nc1nccnc1Cl	43	0.3	72*	0.6	0.74	-2
Cc1nn(-c2ccccc2)c(C)c1C(=O)OCC(=O)N1CC(=O)Nc2ccccc21	3	1	-2	1	0.76	10
CCCN1C(=O)C(O)(C2CC(=O)CC(C)(C)O2)c2ccccc21 (configuration not stated)	-30	0.8	15	1.3	x	5
COc1ccc(-c2nc(CCNC(=O)c3cccs3)cs2)cc1	76*	0.6	40	0.2	-3.4	7
O=C(Nc1nc2ccc(Cl)cc2s1)c1ccc(Br)o1	1	1	-4	1	-3.6*	4
CN(C(=O)N1CCN(c2ccccn2)CC1)c1ccccc1	34	0.6	43	0.7	0.44	7
CN1CCN(CCCNC(=O)Nc2cccc3ccccc23)CC1	-9	1.1	-12	1.1	x	3
O=C(Nc1ccccc1Cl)N1CCN(c2ccccn2)CC1	x	x	x	x	-0.49	1
CC(C)C[C@H](NC(=O)OC(C)(C)C)C(=O)N/N=C/C1=Cc2ccccc2OC1C (some centres not stated)	42	0.9	8	0.6	-4.4*	6
CCCCn1c(SCC(=O)O)nc2ccccc21	14	0.9	14	0.9	0.0044	3
CCn1c(NC(=O)c2cccs2)c(-c2cccs2)c(=O)c2ccccc21	93*	0.9	10	0.1	0.029	9
COc1ccccc1N1CCN(S(=O)(=O)c2cccc3nsnc23)CC1	12	0.6	43	0.9	-2.3	7
O=C(Nc1ccc(Cl)cc1)N1CCCN(Cc2ccccc2F)C1	24	0.5	50	0.8	-0.78	0
CCc1ccc(OCC(=O)N/N=C2\CC(=O)c3ccccc32)cc1	44	0.2	82*	0.6	-1.7	-2
SMILES	CYP2C9 inh	CYP2C19 act	CYP2C19 inhib	CYP2C9 activ	Cav32 inh	Rev-RRE block
O=C(c1cc2ccccn2n1)N1CCN(c2cccc(C(F)(F)F)c2)CC1	23	0.9	14	0.8	0.03	5
Cc1nc2ccc(S(=O)(=O)NC(C(=O)NCc3ccco3)C(C)C)cc2s1 (configuration not stated)	13	0.9	6	0.9	-0.02	x
Cc1ccc(NC(=O)C2CCN(S(=O)(=O)c3c(C)[nH]c(=O)[nH]c3=O)CC2)cc1	5	1	-2	1	0.35	6
CC(=O)Nc1ccc(NC(=O)Cn2c(-c3ccc(F)cc3)cnc2SCC(=O)Nc2c(C)cccc2C)cc1	26	0.5	49	0.7	0.071	4
CCOC(=O)n1c(=O)n(Cc2ccc(Cl)cc2Cl)c2ccccc21	19	0.4	63*	0.8	x	5
CCN(CC)CCNC(=O)c1ccc(CS(=O)(=O)c2ccc(Br)cc2)o1	x	x	x	x	1.2	-1
Cc1occc1C(=O)NCc1ccccc1F	51*	0.5	45	0.5	-0.11	10
CCc1ccc(NC(=O)CS(=O)CC(=O)NC(C)CCc2ccco2)cc1 (configuration not stated)	x	x	x	x	-0.03	x
COC(=O)c1cn(NC(=O)c2ccc(F)cc2)c(=O)c2ccccc12	26	0.9	13	0.7	-0.77	2
CC(=O)c1cc(OC(=O)c2ccncc2)ccc1OC(=O)c1ccncc1	65*	0.1	90*	0.3	-0.024	2
COc1ccc(NC(=S)NCC2CCCO2)c(OC)c1 (configuration not stated)	-7	0.4	56*	1.1	0.34	5
COC(=O)C1=C(C)OC(N)=C(C#N)C1C1CCCCC1 (configuration not stated)	54*	0.2	78*	0.5	0.5	4
Oc1ccccc1Cn1c(-c2ccccc2O)nc2ccccc21	66*	0.4	60*	0.3	-2.8	11
Cc1c(Cl)cccc1NC(=O)c1nc(C)n(-c2cc(OC(C)C)c(Cl)cc2Cl)n1	83*	0.9	7	0.2	-12*	2
CC1c2[nH]c3ccccc3c2CCN1C(=O)Nc1ccccc1 (configuration not stated)	x	x	x	x	-12*	4
COc1ccc(NC2c3ccccc3C(=O)N2Cc2ccco2)cc1OC (configuration not stated)	33	0.4	64*	0.7	0.34	x
COC(=O)C(C)(C(=O)OC)c1ccccc1[N+](=O)[O-]	7	0.9	8	0.9	-0.59	6
CC1CCCN(S(=O)(=O)c2ccc(S(=O)(=O)N3CCCN(Cc4ccccc4)C3)cc2)C1 (configuration not stated)	85*	0	95*	0.2	-0.084	x
O=C(c1ccccc1-c1ccccc1)N1CCN(c2ccccn2)CC1	73*	0.6	40	0.3	x	6
CC(C)CN(CC(C)C)S(=O)(=O)N1CCC(C(=O)NCCc2ccc(Cl)cc2)CC1	54*	0.5	54*	0.5	-1.7	1
O=C(CCCc1nc(-c2ccc(Cl)cc2)no1)N1CCOCC1	x	x	x	x	1	4
COc1cc(S(=O)(=O)N(Cc2ccccc2)Cc2ccccn2)ccc1-n1cnnn1	x	x	x	x	-0.025	12
C/C(=N/NC(=O)Cc1cccc2ccccc12)c1cccs1	19	0.2	76*	0.8	-0.32	11
COc1cc(NC(=O)c2ccc3c(c2)OCO3)c2ncccc2c1	x	x	x	x	0.84	8
CCOC(=O)c1ccc(NC(=O)c2nc[nH]c2C(=O)N(CC)CC)cc1	x	x	x	x	0.49	x
CCOC(=O)C1=C(C)NC(C)=C(C(=O)OCC)C1c1cc(N)ccc1OC(F)F	57*	0.5	49	0.4	-0.22	6
OCC(CO)(CO)N=Cc1cc(Br)ccc1O	1	0.9	6	1	-7.1*	3
COc1ccc(OC)c(NC(=O)CSc2nnc(CNc3ccc(C)cc3C)o2)c1	-24	0.2	81*	1.2	0.0099	11
N#Cc1c(SCC(=O)Nc2nccs2)nc2c(c1-c1ccco1)CCCC2	70*	0.5	46	0.3	0.69	3

Screens deposited in PubChem by several laboratories.
